Shown are actives, neighbours in structure and some others; about 6.6% of the full set was active somewhere.
Her2 expr inh: inhibitors of human Her2 kinase expression; SKBR-3 HER2 protein level, AlphaScreen, 18-24 h; active compounds read low; actives 0.69% (n = 65,000); P04626; AID 645; HER2 level % of control, % at 10 µM;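 active means HER2 level under 5% of the carrier-only control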;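 further: 100% = DMSO carrier and 0% = 500 nM PU-H71 HSP90 inhibitor; lower value means stronger loss of Her2 protein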
Target sequence (P04626 whole entry, looked up): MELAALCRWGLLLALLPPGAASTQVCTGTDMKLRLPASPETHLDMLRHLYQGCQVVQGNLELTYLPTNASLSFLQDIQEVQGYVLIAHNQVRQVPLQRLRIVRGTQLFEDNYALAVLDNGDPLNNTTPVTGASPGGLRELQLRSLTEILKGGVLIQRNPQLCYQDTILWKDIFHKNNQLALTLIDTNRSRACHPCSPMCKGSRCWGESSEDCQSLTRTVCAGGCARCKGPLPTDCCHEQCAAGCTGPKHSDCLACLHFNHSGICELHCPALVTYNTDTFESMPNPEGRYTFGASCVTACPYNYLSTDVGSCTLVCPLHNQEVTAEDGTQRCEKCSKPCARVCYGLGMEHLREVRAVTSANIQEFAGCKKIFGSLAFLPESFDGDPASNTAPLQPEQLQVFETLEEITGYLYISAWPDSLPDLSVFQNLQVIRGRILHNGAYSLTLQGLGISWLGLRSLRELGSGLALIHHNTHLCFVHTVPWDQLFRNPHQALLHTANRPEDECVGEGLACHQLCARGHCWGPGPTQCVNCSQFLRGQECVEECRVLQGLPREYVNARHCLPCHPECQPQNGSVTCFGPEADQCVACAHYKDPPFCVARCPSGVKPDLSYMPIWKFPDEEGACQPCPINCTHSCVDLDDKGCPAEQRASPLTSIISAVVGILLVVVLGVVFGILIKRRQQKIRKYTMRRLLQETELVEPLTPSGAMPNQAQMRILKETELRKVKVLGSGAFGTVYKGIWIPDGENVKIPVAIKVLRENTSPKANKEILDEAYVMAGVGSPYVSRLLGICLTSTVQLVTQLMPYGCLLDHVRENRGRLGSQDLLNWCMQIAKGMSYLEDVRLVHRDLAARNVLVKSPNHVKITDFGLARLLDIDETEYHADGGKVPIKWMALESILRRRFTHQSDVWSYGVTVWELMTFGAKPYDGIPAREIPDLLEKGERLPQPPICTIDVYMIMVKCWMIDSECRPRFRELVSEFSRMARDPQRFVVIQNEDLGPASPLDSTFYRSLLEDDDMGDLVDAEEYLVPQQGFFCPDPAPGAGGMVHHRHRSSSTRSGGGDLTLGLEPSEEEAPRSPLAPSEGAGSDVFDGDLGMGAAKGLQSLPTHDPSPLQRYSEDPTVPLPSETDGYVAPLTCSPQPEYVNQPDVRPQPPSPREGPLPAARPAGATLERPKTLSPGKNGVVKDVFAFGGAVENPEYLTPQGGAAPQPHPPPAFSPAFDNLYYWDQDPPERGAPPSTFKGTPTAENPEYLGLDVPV
PostGolgi yeast: growth inhibition of a yeast mutant, post-Golgi transport screen. post-Golgi transport phenotypic cell assay. inhibition, % at 10 µM. actives 0.9% (n = 98,000);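 further: yeast cells grown in 1536-well plates; yeast grown about 18 h at 30C before absorbance read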
PostGolgi ctrl: inhibits growth of the yeast control strain. inhibition, % at 10 µM. efflux-deficient yeast background strain, growth absorbance A615, 16 h. actives 5% (n = 98,000)
E coli WT exp: E. coli BW25113 growth inhibition, expanded screen; OD600 absorbance; growth inhibition, % at 100 µM; actives 0.15% (n = 98,000);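 active means growth inhibition above about 50% at one test dose, limit read from the data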;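 further: growth measured after 20 h incubation at 37 °C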
Ecoli tolC: blocks growth of E. coli BW25113 tolC mutant; growth inhibition, % at 10 µM (by protocol); actives 2.2% (n = 65,000); OD615; AID 573;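 active means growth inhibition at or above a cutoff equal to the mean over every tested compound plus 3 SD, cut at about 60% in these data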;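 further: growth measured after 20 h incubation at 37 °C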
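test system = E. coli BW25113 ΔtolC::kan bacteria | medium = LB with kanamycin 50 µg/mL | signal = OD at 615 nm | schedule = 37 °C, 20 h exposure | evaluation = % inhibition of E. coli growth | compound dosing = one dose of 10 µM final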
Active calls of the source: *; · = no result shown. Unless noted, no stated cut-off is given here; in the data, active means inhibition above about 30%; inactive means the rest.

SMILES	Her2 expr inh	PostGolgi yeast	PostGolgi ctrl	E coli WT exp	Ecoli tolC
COc1ccc2cc3cc(C(=O)NCCN4CCc5ccccc5C4)oc3nc2c1	110.4	5.8	66.4*	7.0	55.4
[O-]/[N+](=C/c1ccc(F)cc1)c1ccccc1	78.3	9.8	32.7*	7.0	-15.8
COc1ccc(-c2noc(CCCc3ccccc3)n2)cc1OC	77.4	-6.9	8.9	-3.0	61.9*
Cc1cc(C(=O)OCC(=O)Nc2ccc(F)cc2F)c(C)o1	80.1	2.4	3.7	3.0	-4.6
Fc1ccc(CN2CCCCCCC2)cc1F	106.8	-3.9	-4.5	4.0	-15.5
Cc1nn(Cc2cccc(C(=O)NC(C)c3ccc(C(C)(C)C)cc3)c2)c(C)c1[N+](=O)[O-] (configuration not stated)	·	50.8*	2.5	-10.0	·
CCN(CC)C(=S)Sc1c(-c2ccccc2)c2cc(Cl)ccc2[nH]c1=O	·	18.2	32.0*	-12.0	·
Cc1ccc(CSCCNC(=O)/C=C/c2ccccc2Cl)cc1	·	-7.8	5.8	-3.0	·
O=C(CCS(=O)(=O)Cc1ccccc1)NCC1CCCO1 (configuration not stated)	54.5	-4.2	34.0*	9.0	-19.7
COc1ccccc1-c1cc2nc(C)c(CCC(=O)NC(C)CCc3ccco3)c(C)n2n1 (configuration not stated)	·	1.7	37.3*	0.0	·
O=C(CSC1=NCCS1)N1CCc2ccccc21	99.3	6.2	6.2	-1.0	-7.5
Cc1cccc2cc(CN(Cc3nnnn3C3CCCC3)C3CCCCC3)c(=O)[nH]c12	72.7	·	·	·	-10.0
CC(C)c1nnc(NC(=O)c2c(O)c3cccc4c3n(c2=O)CCC4)s1	38.9	80.4*	59.1*	-2.0	100.0*
Cc1cc(C)n(-c2nc3ccccc3nc2Nc2ccc3c(c2)OCO3)n1	90.8	3.7	21.6	-20.0	13.6
Cc1noc(C)c1S(=O)(=O)N1CCC(C(=O)Nc2ccc(OC(F)(F)F)cc2)CC1	91.5	-3.9	10.5	2.0	2.6
CCCCn1c(-c2ccsc2)nc2c1c(=O)[nH]c(=O)n2CCC	102.7	3.3	14.1	-9.0	0.0
COc1ccccc1-n1cnnc1SC1CCOC1=O (configuration not stated)	113.9	-1.8	-2.1	-4.0	1.0
O=C(COC(=O)C1=COCCO1)Nc1ccc(Oc2ccccc2)cc1	·	3.0	1.0	6.0	·
CCOC(=O)c1sc2nc3n(c(=O)c2c1C)CCCCC3	112.7	-5.0	30.3*	1.0	24.0
O=[N+]([O-])c1ccc(N/N=C\c2cccn2-c2ccccc2)nc1	·	10.8	39.9*	-9.0	·
Cc1nn(C(C)C(=O)NNC(=S)Nc2ccc(Cl)cc2)c(C)c1[N+](=O)[O-] (configuration not stated)	·	-1.9	-2.8	6.0	·
Cc1ccccc1NC(=O)CSc1nc(N)c(C#N)c(-c2cccs2)c1C#N	88.4	-7.1	-0.7	-2.0	12.2
[N-]=[N+]=CC(=O)c1ccnc(C(=O)C=[N+]=[N-])c1	134.5	29.1	11.0	55.0*	8.0
C=C(C)[C@H]1CC=C(C)/C(=N/NC(=O)CNc2ccccc2OC)C1	·	17.7	54.0*	5.0	·
O=S(=O)(NCC(c1cccnc1)N1CCOCC1)c1cccs1 (configuration not stated)	111.0	·	·	·	-12.3
SMILES	Her2 expr inh	PostGolgi yeast	PostGolgi ctrl	E coli WT exp	Ecoli tolC
O=C(N1CCN(c2ccc(F)cc2)CC1)C12CC3CC(CC(C3)C1)C2	82.0	-3.5	1.8	4.0	3.1
CC(C)Oc1ccc(C(=O)N2CCCc3ccccc32)cc1	132.5	-4.6	30.9*	-1.0	58.4
COc1ccc(C(=O)Nn2cnc3scc(-c4cccs4)c3c2=O)c(O)c1	71.0	2.1	24.4	-5.0	75.2*
CCOc1ccc(OCC)c(NC(=O)C2CCCN(c3nc(C)cc(C)n3)C2)c1 (configuration not stated)	78.1	-2.5	26.4	-11.0	10.4
COC(=O)C1=CN(CC2CCCO2)C=C(C(=O)OC)C1c1ccccc1C(F)(F)F (configuration not stated)	·	-4.6	11.3	5.0	·
COC(=O)c1sccc1NC(=O)c1cc(-c2ccc(C)cc2C)nc2ccccc12	·	4.8	-7.9	-23.0	·
Cn1c(N)c(C(=O)CSc2nc3ccccc3n2-c2ccccc2)c(=O)n(C)c1=O	101.4	·	·	·	-15.2
O=C(c1ccc(Cl)cc1Cl)N1CCC(c2nc3c(nnn3Cc3ccco3)c(=O)[nH]2)CC1	66.7	30.2*	-10.3	-2.0	17.6
COc1ccc(-c2nc(C#N)c(N3CCCCCC3)o2)cc1OC	84.7	13.4	34.4*	-4.0	54.9
Cc1cc(C)c2c(N)c(S(=O)c3ccc(C(C)(C)C)cc3)sc2n1 (configuration not stated)	·	-2.0	13.1	14.0	·
COc1ccc(S(=O)(=O)Nc2ccccc2C(=O)NCc2ccco2)cc1	71.2	0.0	31.0*	2.0	8.4
CC(C)C(c1nnnn1Cc1ccc(F)cc1)N1CCN(C(=O)c2ccco2)CC1 (configuration not stated)	82.5	9.1	15.4	5.0	-4.6
CN(C)c1oc(-c2ccccc2Cl)nc1P(=O)(c1ccccc1)c1ccccc1	·	30.8*	6.6	0.0	·
Clc1ccc(OCc2nnc(SCc3nc4ccccc4[nH]3)n2Cc2ccco2)cc1	67.2	56.0*	57.0*	-4.0	53.9
CCOC(=O)NC(Nc1ncccn1)(C(F)(F)F)C(F)(F)F	97.3	-1.4	0.9	-1.0	7.4
Cc1nnc(SCC(=O)c2c(N)n(C)c(=O)n(C)c2=O)n1Cc1ccccc1	-33.0*	-6.2	-7.1	6.0	-3.6
CCNC(=O)n1nccc1C(C)Oc1cccc(C(F)(F)F)c1 (configuration not stated)	·	-5.5	34.6*	8.0	·
Cc1cc(NC(=O)C2CC(c3ccc(Cl)cc3)=NO2)no1 (configuration not stated)	·	-2.5	0.2	3.0	·
N#Cc1c(NCCCO)nc(-c2ccccc2)c2c1CCCC2	76.1	9.0	47.0*	6.0	5.3
CCc1nc2ccc(C)cc2c(C(=O)NC2CCCCC2C)c1C (configuration not stated)	·	2.2	5.0	2.0	·
S=c1[nH]c2ccc(Cl)cc2[nH]1	99.1	4.4	7.1	18.0	-20.5
C=CCn1c(=O)c2c3c(sc2n2c(Nc4ccccc4)nnc12)CCCC3	·	8.5	21.3	-7.0	·
CCC1(C)Cc2ccccc2-c2nc(NCCCO)n(-c3ccccc3)c(=O)c21 (configuration not stated)	·	2.6	15.6	6.0	·
CCCCn1c(=O)[nH]c(=O)c2c1nc(-c1ccsc1)n2Cc1ccccc1	·	-5.6	30.7*	-1.0	·
CCOC(=O)c1ccc(NC(=S)NCCCN2CCCCC2)cc1	·	8.0	2.3	5.0	·
CCn1c(C(=O)OC)cc2c1ccn2-c1ccc(F)cc1	94.0	12.2	1.2	4.0	96.4*
CCCn1c(SCc2ccccc2)nc2c1c(=O)[nH]c(=O)n2C	91.7	-2.8	49.5*	-16.0	10.3
Cc1cc(NC(=O)CC23CC4CC(C2)CC(CC(=O)Nc2cc(C)on2)(C4)C3)no1	121.3	-3.0	23.6	-1.0	7.0

Source: PubChem BioAssay (SRMLSC)
